Screening results (PubChem BioAssay)
NR2E3 ag-1: agonists of human nuclear receptor NR2E3. AID 2300. actives 0.12% (n = 320,000). GST-NR2E3/biotin-RetCOR TR-FRET, 1536-well. Q9Y5X4. inhibition of corepressor binding, % at 4.78 µM;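 active means percent inhibition above the cutoff of mean plus 3 SD of all tested compounds, set per screening campaign, cut at about 20% in these data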
Target sequence (Q9Y5X4 whole entry, looked up): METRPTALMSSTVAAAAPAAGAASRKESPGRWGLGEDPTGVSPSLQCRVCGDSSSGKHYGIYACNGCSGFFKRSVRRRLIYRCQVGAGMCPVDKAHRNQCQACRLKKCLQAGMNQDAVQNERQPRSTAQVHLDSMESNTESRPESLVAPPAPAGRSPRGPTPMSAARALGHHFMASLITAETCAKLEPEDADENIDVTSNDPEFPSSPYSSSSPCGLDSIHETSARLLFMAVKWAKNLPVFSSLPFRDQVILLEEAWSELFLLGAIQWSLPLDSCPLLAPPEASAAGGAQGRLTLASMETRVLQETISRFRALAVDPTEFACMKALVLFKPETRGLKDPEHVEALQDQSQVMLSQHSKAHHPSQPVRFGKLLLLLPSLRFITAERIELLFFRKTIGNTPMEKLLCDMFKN
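Test system – NR2E3–RetCOR corepressor complex · Quantity – NR2E3 fusion 1.35 nM · Buffer or medium – Tris pH 7.5 · Incubation – Compound–protein incubation for 5 h at 4 °C · Technique – TR-FRET, Eu(K)-anti-GST donor, streptavidin-D2 acceptor, ex 340, em 617/671 nm · Evaluation – percent inhibition of 671/617 nm emission ratio versus biotin and DMSO controls · Plate – 1536-well format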
697 NFkB inh: lowers PMA/ionomycin-induced NF-kB signal in 697 B cells. 697 B-cell NF-kB luciferase reporter, 16 h. inhibition, % at 4 µM. actives 0.33% (n = 330,000); in the data active means inhibition above about 35%
Jurkat NFkB inh: lowers PMA/ionomycin-induced NF-kB signal in Jurkat cells. PMA/ionomycin-induced NF-kB luciferase reporter, luminescence. inhibition, % at 4 µM. actives 0.53% (n = 330,000). AID 435003; in the data active means inhibition above about 50%
aDG glyco up: alpha-DG glycosylation activation; Pro5-aDG cells, alpha-DG glycosylation AlphaScreen (IIH6); 0% Pro5, 100% B10-LARGE cell signal; activation, % at 10 µM; actives 0.22% (n = 360,000); AID 624168;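 active means activation of at least 8% versus controls, or a plate z-score of at least 8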;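 further: Pro5 are CHO cells carrying HIG-tagged alpha-DG that lacks glycosylation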
MPTP inh: permeability transition pore inhibition; isolated mouse mitochondria, Ca2+ swelling absorbance, 30 min; actives 1.4% (n = 360,000); inhibition, % at 10 µM;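 active means inhibition of 50% or more, scaled per plate between neutral and stimulator controls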
NR2E3 ag-2: human photoreceptor-specific nuclear receptor agonism; CHO-S Gal4-NCOR/VP16-NR2E3 two-hybrid, luciferase; actives 0.35% (n = 360,000); Q9Y5X4; inhibition of corepressor binding, % at 3.98 µM;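 active means inhibition above the mean of all tested compounds plus 3 SD, cut at about 70% in these data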;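 further: higher means lower luciferase signal from less NR2E3 corepressor binding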
Jurkat NFkB conf: inhibitors of the PMA/ionomycin-induced NF-kB reporter in Jurkat cells, retest | actives 27% (n = 2,700) | inhibition, % at 4 µM | shares compounds with Jurkat NFkB inh | Jurkat NF-kB luciferase, 16 h | AID 435020;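 active means inhibition reaching about 45% at 4 µM in either replicate, limit read from the data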
697 NFkB conf: lowers PMA/ionomycin-induced NF-kB signal in 697 B cells. shares compounds with 697 NFkB inh. 697 B-cell NF-kB luciferase, 16 h. inhibition, % at 4 µM. actives 35% (n = 2,000). AID 449746; in the data active means inhibition mostly above about 28%, no sharp cut-off; inactive means mostly below about 22%
Numbers stand for hits; - = inactive; . = not tested or not shown. Sampled rows, rich in hits. Any-hit rate of the full collection: about 2.4%.

SMILES	NR2E3 ag-1	697 NFkB inh	Jurkat NFkB inh	aDG glyco up	MPTP inh	NR2E3 ag-2	Jurkat NFkB conf	697 NFkB conf
Cn1cc(/C=N/n2cnc3scc(-c4ccc(Cl)cc4)c3c2=O)c2ccccc21	-	-	62	-	-	-	50	.
COc1ccc(-n2ncc3c(NCC(C)C)ncnc32)cc1	-	-	-	-	-	-	-	-
Cc1ccc(OCC(=O)Nc2ccncc2)cc1C	.	.	.	-	-	-	.	.
Cc1ccc(C)c(NC(=O)c2ccc3ccccc3n2)c1	-	-	-	-	-	-	-	-
CCOc1ccc2nc(NC(=S)N(C)C)sc2c1	-	-	-	-	-	-	-	-
CCCCCc1ccc(OCCC[n+]2ccccc2)c(CCCCC)c1	-	60	63	-	-	-	55	57
Cc1cccc(C(=O)Nc2ccc3ccccc3c2)c1	-	-	-	-	-	-	-	-
CCOC(=O)c1c(C)[nH]c(N=Nc2cccc(OC)c2)c1C	-	-	-	-	-	-	-	.
O=C(NC(=S)Nc1ccc(Cl)cn1)c1cccs1	-	-	-	-	-	-	-	-
CS(=O)(=O)Nc1ccc(C(=O)Nc2ccc3ccccc3c2)cc1	-	-	-	-	-	-	-	-
C(=N\Nc1nc2ccccc2s1)/c1ccco1	-	-	-	-	-	-	-	-
Cc1cccc(C)c1-n1nnnc1C(c1ccccc1OC(F)(F)F)N1CCN(C/C=C/c2ccccc2)CC1 (stereo not given)	.	.	.	-	-	-	.	.
O=C1c2ccccc2C(=O)N1c1cccnc1	-	45	53	-	-	-	-	-
COc1ccc(-c2coc3c(C(=O)NCc4ccc(F)c(F)c4)cccc23)c(C)c1	.	.	.	-	-	-	.	.
Cc1ccc(NC(=S)/C(=C(\[O-])c2ccc(Cl)s2)[n+]2cccc(CO)c2)cc1C	-	-	-	-	-	-	.	.
COc1ccc(NS(=O)(=O)c2ccc(N3CCCCC3)c(NC(=O)C(C)NC(N)=O)c2)cc1 (stereo not given)	.	-	-	-	-	-	.	.
Cc1ccc(C(=O)Nc2cnc3ccccc3c2)cc1	-	-	59	-	-	-	73	-
CC(=O)c1cc2c(cc1NC(=O)c1cc(C)nn1-c1ccccc1)OCO2	-	-	55	-	-	-	-	.
Cc1cccc(C(=O)N[C@H](C(=O)Nc2nc3ccccc3[nH]2)C(C)C)c1	-	-	60	-	-	-	-	.
Cc1cc(C)cc(NC(=O)c2cc(C)n(Cc3cccs3)c2C)c1	-	-	93	-	-	-	97	-
COc1cccc(N=Nc2ccc(O)c3ncccc23)c1	-	-	70	-	-	-	-	.
Cc1cc(C(=O)Nc2ccc(Cl)cc2)c(C)n1Cc1cccs1	-	-	-	-	-	-	.	.
COc1ccc(C2=NN(CN3C(=O)C(=O)c4ccccc43)C(c3cccc([N+](=O)[O-])c3)C2)cc1 (stereo not given)	-	-	-	-	-	-	.	.
O=C(CSc1nc(-c2ccco2)cc(C(F)(F)F)n1)Nc1ccc2c(c1)CCC2	-	-	61.0	-	-	-	-	.
CC(=O)c1cccc(S(=O)(=O)Nc2c(C)nn(C)c2C)c1	-	-	-	-	-	-	.	.
SMILES	NR2E3 ag-1	697 NFkB inh	Jurkat NFkB inh	aDG glyco up	MPTP inh	NR2E3 ag-2	Jurkat NFkB conf	697 NFkB conf
CC(NC(=O)OCc1ccccc1)C(=O)Oc1cc2oc(=O)cc(-c3ccccc3)c2cc1Cl (stereo not given)	-	-	-	-	-	-	.	.
CC(=O)NNC(=S)Nc1cc(S(=O)(=O)N(C)C)ccc1C	-	-	-	-	-	-	.	.
C/C(=N\NC(=S)NC1CCCCC1)c1ccc(O)cc1	-	-	-	-	-	-	.	.
O=C(Nc1ccccc1)c1ccc(Br)c(S(=O)(=O)Nc2cccnc2)c1	-	-	-	-	-	-	.	.
CCOC(=O)N1CCC(NC(=O)c2cnc3n(c2=O)CCS3)CC1	-	-	-	-	-	-	.	.
COc1cc(SC)ccc1C(=O)Nc1ccc2c(c1)OCCO2	-	-	-	-	-	-	-	-
CCc1cc(-c2ccc3c(c2)COc2c4ccccc4nn2-3)on1	-	-	-	-	-	-	-	.
CC(C)(C)c1ccc(-c2nc(-c3ccncc3)no2)cc1	-	-	-	-	-	-	-	-
O=C(/C=C/Nc1ccc(F)cc1F)c1ccc(Br)cc1	-	-	-	-	-	-	-	-
CCOC(=O)C1(C)CCCN(C(=O)c2cc(C)on2)C1 (stereo not given)	.	.	.	-	-	-	.	.
CCC(C)Sc1nc2c(cnn2-c2ccc(C)cc2)c(=O)[nH]1 (stereo not given)	-	-	-	-	-	-	.	.
C=C1C(=O)C=C2CN(C(=O)c3ccccc3)[C@@](Cc3ccc(F)cc3)(C(=O)OC)[C@@H]12	-	-	83	-	-	72	76	-
O=C(NCc1ccccc1)c1ccc2nnsc2c1	-	-	-	-	-	.	.	.
O=C(N=c1nc2ccccn2s1)c1ccccc1	-	-	-	-	-	-	-	-
CC1CCN(C(=O)c2ccc(N3C(=O)C4CCC(C)CC4C3=O)cc2)CC1 (stereo not given)	-	-	-	-	-	-	.	.
CN(C)c1ccc(NC(=O)c2cn(-c3ccccc3)nc2-c2cccs2)cc1	-	-	-	-	-	-	.	.
CSc1nc(N(C)NC(=O)c2ccc(F)cc2)c2ccccc2n1	-	-	50.5	-	-	-	-	.
COc1ccccc1N1CCN(CC(O)COc2ccc(C)cc2C)CC1 (stereo not given)	-	-	-	-	-	-	.	.
COc1ccc(C[C@H](N)C(=O)N[C@H]2[C@@H](O)[C@H](n3cnc4c(N(C)C)ncnc43)O[C@@H]2CO)cc1	-	-	100	-	-	-	88	.
c1ccc(-c2cnc(-c3ccccc3)nn2)cc1	-	-	-	-	-	-	-	.
CCN(Cc1ccccc1)c1ccc(/C=C(\C#N)c2ccccn2)cc1	-	-	-	-	-	-	-	-
CCOC(=O)c1c(C)[nH]c(N=Nc2cccc(C)c2)c1C	-	-	-	-	-	-	.	.
N#C/C(=C\c1ccc(N2CCOCC2)cc1)c1ccccc1	-	-	-	-	-	-	-	-
CCOC(=O)C1=C[C@@H](C(C)(C)C)N(S(=O)(=O)c2ccc(C)cc2)[C@H]1c1ccc(C)cc1	.	.	.	-	-	-	.	.
NC(=O)CSc1nc(C2CC2)nc2sc3c(c12)CCCC3	-	-	-	-	-	-	-	.
CC1CCC(NC(=O)C2CC(=O)N(c3ccc(Cl)cc3)C2)CC1 (stereo not given)	-	-	-	-	-	-	.	.
O=C(Nc1ccc2ccccc2c1)c1onc2c1CCCC2	-	-	-	-	-	-	-	-
